Scp-1 inhibitor: Scp-1 (human) phosphatase inhibition; Q9GZU7; Recombinant Scp1, phosphopeptide, malachite green phosphate absorbance; inhibition, % at 20 µM; hit rate 0.88% among 340,000;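 active = inhibition above about 50% at 20 µM, limit read from the data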
Target sequence (Q9GZU7 76-261 limits assumed): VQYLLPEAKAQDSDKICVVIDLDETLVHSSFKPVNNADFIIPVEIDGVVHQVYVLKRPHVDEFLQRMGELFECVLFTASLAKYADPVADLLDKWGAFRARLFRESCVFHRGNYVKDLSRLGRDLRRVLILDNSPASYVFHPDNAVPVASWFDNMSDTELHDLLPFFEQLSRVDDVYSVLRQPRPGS
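Material – SCP-1 phosphatase catalytic domain, residues 76-261 · Buffer or medium – Acidic Tris acetate buffer with magnesium and detergent · Also added – Phospho 17-mer peptide substrate · Compound – single 20 µM dose, 1% DMSO · Times – 45 min room-temperature reaction, 5 min colour, 30 min stabiliser · Technique – Phosphate-binding colour reagent, absorbance read at 630 nm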
Rpn11 block: inhibitors of human proteasome Rpn11; human 26S proteasome, Ub4-pepOG fluorescence polarization; 20S core pre-blocked with epoxomicin; inhibition, % at 20 µM; hit rate 0.59% among 360,000; AID 588493;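 active = inhibition at 20 µM, scaled to each plate's controls, above about 33%, limit read from the data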
Target sequence (O00487 whole entry, looked up): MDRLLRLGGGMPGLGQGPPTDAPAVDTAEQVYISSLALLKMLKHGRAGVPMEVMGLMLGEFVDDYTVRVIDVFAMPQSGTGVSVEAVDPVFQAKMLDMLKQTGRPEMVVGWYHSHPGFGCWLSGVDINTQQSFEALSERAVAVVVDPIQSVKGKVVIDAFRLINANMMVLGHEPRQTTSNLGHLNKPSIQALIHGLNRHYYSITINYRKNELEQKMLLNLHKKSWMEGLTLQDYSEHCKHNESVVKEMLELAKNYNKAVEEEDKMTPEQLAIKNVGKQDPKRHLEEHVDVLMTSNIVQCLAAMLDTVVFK
LMPTP inh: LMPTP (human) inhibition | P24666 | recombinant LMPTP-A, OMFP fluorogenic substrate, fluorescence intensity | inhibition, % at 20 µM | hit rate 0.22% among 360,000 | AID 651560;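 active = compounds that cut the enzyme signal by at least half of the control window in the single-dose screen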
Target sequence (P24666 whole entry, looked up): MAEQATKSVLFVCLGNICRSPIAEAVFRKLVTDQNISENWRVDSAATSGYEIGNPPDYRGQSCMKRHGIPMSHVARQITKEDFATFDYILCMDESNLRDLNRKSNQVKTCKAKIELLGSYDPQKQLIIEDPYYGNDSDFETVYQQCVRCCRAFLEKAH
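Test system: LMPTP-A phosphatase enzyme; input: 0.625 nM LMPTP-A final; reagent: OMFP substrate, 400 µM final; compound dosing: 20 µM single dose, 3% DMSO; incubation: 50 min dark incubation at room temperature; measured by: endpoint fluorescence intensity from OMFP dephosphorylation; measure: % inhibition relative to no-enzyme and uninhibited control wells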
STEP block: blocks human striatal-enriched tyrosine phosphatase | AID 588621 | hit rate 0.25% among 360,000 | P54829 | inhibition, % at 20 µM | recombinant STEP, OMFP fluorogenic substrate, fluorescence;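 active = inhibition at 20 µM, scaled per plate between control wells, above about 37%, limit read from the data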
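medium = Bis-Tris buffer pH 6.0, 2.5 mM DTT, 0.005% Tween 20 | test system = STEP (striatal-enriched tyrosine phosphatase) enzyme, cell-free | measure = normalized % inhibition | compound dosing = 20 µM, 1% DMSO | also added = 25 µM OMFP | schedule = reaction 20 min, ambient temperature | measured by = fluorescence read at 480 nm ex / 540 nm em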
DNMT1 inh: inhibitors of human DNMT1; P26358; DNMT1 molecular beacon, Hinp1I cleavage, fluorescence; inhibition (reported as % activation of signal), % at 10 µM; hit rate 0.83% among 360,000; in the data active = inhibition above about 50%
SUMO1 PPI mod: modulators of human SUMO1-mediated protein-protein interactions; hit rate 0.33% among 360,000; SUMO1 binding to a labelled peptide, TR-FRET, 1 h; inhibition, % at 20 µM; AID 602429; P63165; in the data active = inhibition above about 37%
Of the large screens only hits and unclear results are named; the others gave an inactive call. In the library only some 2.3% were active in any assay of this set; here they are far more common.

COc1ccc(Cc2c3cc(OC)c(OC)cc3cc[n+]2C)cc1OC	Scp-1 inhibitor 101.0
Cc1ccc(Cl)cc1Nc1nc(-c2sc(NC(=O)C(C)(C)C)nc2C)cs1	SUMO1 PPI mod 104.3
COc1ccc(C2NCCc3c2[nH]c2ccccc32)cc1CN1CCc2cc(OC)c(OC)cc2C1C (configuration not stated)	LMPTP inh 52
N=C(N)c1ccc(/C=C/c2ccc(C(=N)N)cc2O)cc1	LMPTP inh 65.0, SUMO1 PPI mod 77.8
CCNc1ccc(S(=O)(=O)N(C)C)cc1[N+](=O)[O-]	Scp-1 inhibitor 59
CC(C)Nc1ncnc2[nH]ncc12	none
CC(=O)Nc1cc(-c2ccccc2N(C)C)cn2c(-c3cccc(C(F)(F)F)c3)cnc12	DNMT1 inh 60.9 (no result: Scp-1 inhibitor)
O=C(NCc1ccco1)c1cc2c(s1)CSC2	Scp-1 inhibitor 99.0 (no result: Rpn11 block, LMPTP inh, STEP block, DNMT1 inh, SUMO1 PPI mod)
O=C(COC(=O)C1CC2C=CC1C2)NCc1ccc(F)cc1 (configuration not stated)	none
CC(=O)Nc1ccc(C(=O)OCC(=O)N2CCN(C(=O)c3ccco3)CC2)cc1	none
CN(C)CCOCCOc1ccccc1-c1ccccc1	none
COc1ccc(NS(=O)(=O)c2cc(N/C(=N\S(=O)(=O)c3ccccc3)c3ccc(F)cc3)ccc2Cl)cc1	none
CCCCCOc1ccc(/C=c2\sc3nc(=O)c(-c4ccccc4)nn3c2=O)cc1OC	none
CCCCCC(=O)NC(NC(=S)NC1CCS(=O)(=O)C1)C(Cl)(Cl)Cl (configuration not stated)	SUMO1 PPI mod 58.7
CN(CC(=O)Nc1cccc(F)c1)C(=O)CC1CCCCC1	none
OCCNc1nc(-c2cccnc2)nc2ccccc12	none
CN1c2ccccc2C(C)(C)C12C=Cc1cc(O)ccc1O2 (configuration not stated)	Rpn11 block 82
CC1CCc2c(sc3ncn(CC(=O)N=Nc4c(O)[nH]c5ccccc45)c(=O)c23)C1 (configuration not stated)	DNMT1 inh 53.5
O=C(NNC(=O)c1ccccc1-n1cccc1)c1cncc(Br)c1	none
C=C1c2cccc(O)c2C(=O)C2C(=O)[C@]3(O)C(=O)C(C(N)=O)C(=O)[C@@H](N(C)C)[C@@H]3[C@@H](O)[C@H]12 (some centres not stated)	Scp-1 inhibitor 60, LMPTP inh 81, STEP block 53, DNMT1 inh 94, SUMO1 PPI mod 73
C[n+]1c(-c2ccccc2)cc2c(=Cc3ccc([N+](=O)[O-])cc3)c3ccccc3n21	DNMT1 inh 51.9
CC1=CC(C)(C)N(C(=O)CSc2ncn[nH]2)c2ccc(C)cc21	SUMO1 PPI mod 43.2
COCCn1c(C)nnc1SCC(=O)NNC(=O)c1ccc(Cl)cc1	none
Cc1ccc(-n2c(N)c(C(=O)N3CCN(C)CC3)sc2=S)cc1	STEP block 95.6
CC[n+]1ccc2cc(OC)c(OC)cc2c1Cc1ccc(OC)c(OC)c1	Scp-1 inhibitor 96.5
NC(=O)CCC(NS(=O)(=O)c1ccc(Cl)cc1)C(=O)NCC1CCCCC1 (configuration not stated)	none
C=CCOc1ccccc1/C=c1\sc2nc(=O)c(C)nn2c1=O	DNMT1 inh 53
CN1CCCCC1(C)C(=O)NCc1ccc(C(C)(C)C)cc1 (configuration not stated)	none (no result: Scp-1 inhibitor)
O=C1CC(c2ccco2)Cc2nc(Nc3nc(-c4ccccc4)c4ccccc4n3)ncc21 (configuration not stated)	LMPTP inh 61.3
CCC(c1nnnn1Cc1ccco1)N(CCc1ccccc1)Cc1cc2cc(C)ccc2[nH]c1=O (configuration not stated)	none
CSCCNC(=O)C1(C)CCN1C(=O)CCc1ccccc1 (configuration not stated)	none (no result: Scp-1 inhibitor)
CC#CC[N+](C)(C)CCCCCCCC	none
O=C(O)c1cc(O)c2c(c1)[C@@H]([C@H]1c3cc(C(=O)O)cc(O)c3C(=O)c3c(O[C@@H]4O[C@H](CO)[C@@H](O)[C@H](O)[C@H]4O)cccc31)c1cccc(O[C@@H]3O[C@H](CO)[C@@H](O)[C@H](O)[C@H]3O)c1C2=O	Scp-1 inhibitor 85.8 (no result: Rpn11 block, LMPTP inh, STEP block, DNMT1 inh, SUMO1 PPI mod)
O=c1cc(CSc2nc(NCc3ccccc3)c3ccccc3n2)nc2ccc(Cl)cn12	LMPTP inh 53.3
O=C(NN1C(=O)CSC1=S)c1cccnc1	SUMO1 PPI mod 60 (not shown: Rpn11 block)
O=S(=O)(c1ccc(N2CCOCC2)c(Cl)c1)N1CCOCC1	none
C=C(C)C(=O)Nc1cccc(C2=NOC3(C2)C[C@@H](C(N)=O)N(C(=O)c2ccc(Cl)cc2)C3)c1 (some centres not stated)	Scp-1 inhibitor 70.6 (no result: Rpn11 block, LMPTP inh, STEP block, DNMT1 inh, SUMO1 PPI mod)
Cc1ccc(C)c(C(=O)C(C)OC(=O)CN2C(=O)NC3(CC(C)CC(C)(C)C3)C2=O)c1 (configuration not stated)	none
Cc1nc(N)nc(N)c1CCCc1ccc(Cl)c(Cl)c1	LMPTP inh 64.1
COC(=O)C1=C(C(=O)OC)[C@@H]2Nc3ccccc3[C@@]23C[C@@H](C(=O)OC)N=C3N1	none
Cc1cc2nc3ccc(=[N+](C)C)cc-3sc2cc1N	DNMT1 inh 56.7, SUMO1 PPI mod 54.5
O=c1cc2c(=O)oc3cc(O)c(O)oc3c2c(O)c1O	Scp-1 inhibitor 85, LMPTP inh 61, STEP block 96
Cc1cc(C(=O)N/N=C/c2ccc(O)c(O)c2O)c(C)n1-c1ccccc1	LMPTP inh 55.9
CCCC[n+]1c2ccccc2cc2ccccc21	none
N#C/C(=C\c1ccc(OCc2ccc(Cl)cc2)cc1)C(=O)Nc1cccc(C(=O)O)c1	STEP block 57.7, DNMT1 inh 61.6, SUMO1 PPI mod 66.0
COc1ccc(C(C(=O)NCc2ccc(F)cc2)N(C(=O)c2csnn2)C2CC2)cc1 (configuration not stated)	none
N#C/C(=C(/O)c1ccccc1F)c1nc2cc(C(F)(F)F)ccc2s1	Rpn11 block 33.0
O=C(CSc1nc2nn(-c3ccccc3)c(=O)c-2c2n1CCCCC2)c1ccc(O)c(O)c1	LMPTP inh 68
COc1cc(/C=C2\SC(=S)N(NC(=O)c3ccc(O)c(OC)c3)C2=O)ccc1O	none (not shown: Rpn11 block)
O=C(Nc1nc(-c2ccccn2)cs1)c1cc2ccccc2o1	none
CC1=NOC(=O)/C1=C\c1ccc(-c2ccccc2Br)o1	DNMT1 inh 51.7
CCN1C(=O)CS/C1=N\S(=O)(=O)c1ccccc1	none
O=C1C(=Cc2ccco2)CCC1=Cc1ccco1	Scp-1 inhibitor 80.1, LMPTP inh 64.3, STEP block 97.2, SUMO1 PPI mod 121.2 (not shown: Rpn11 block)
O=C(CNC(=O)c1ccc(Cl)cc1Cl)Nc1ccc(F)cc1	none
CCc1ccc(N=C2NC(=O)/C(=C/c3cc(OC)c(O)c(OC)c3)S2)cc1	none (not shown: Rpn11 block)
N#Cc1cn(-c2ccccc2)nc1-c1ccccc1	SUMO1 PPI mod 45
Cc1csc2nc3cc(C(N)=O)ccc3c(=O)n12	none
COc1cccc2sc3cc(C#Cc4ccccn4)ccc3c(=O)c12	none
N#CCc1ccc(OC(=O)c2ccncc2)cc1	none

Source: PubChem BioAssay (Sanford-Burnham Center for Chemical Genomics)
